Reference: ChEMBL document CHEMBL3124854, “Synthesis and evaluation of antiproliferative activity of a novel series of hydroxychavicol analogs” (Eur J Med Chem, 2014)

Key:
HeLa = assay: Cytotoxicity against human HeLa cells assessed as growth inhibition after 48 hrs by MTT assay; type: functional, cell-based
Outline: (§1)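 MTT proliferation assay: 2 × 10³ cells per well seeded, 24 h incubation, then treated with analogs dissolved in DMSO and diluted in medium at […] for 48 h. Medium then replaced with fresh medium carrying MTT (5 mg/mL stock in PBS). IC50 taken as concentration inhibiting proliferation of 50% cells; SD between batches.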

PC-3 = assay: Cytotoxicity against human PC3 cells assessed as growth inhibition after 48 hrs by MTT assay; type: functional, cell-based; conditions: PC-3, 48 h; outline: as §1

SMILES | IC50 (HeLa) [µM] | IC50 (PC-3) [µM]
CC(=O)OCCCc1ccc(O)c(O)c1 | 22 | 83
C=CC(O)c1ccc(OCc2ccccc2)c(O)c1 (stereo not given) | 76 | –
CCC(OC(C)=O)c1ccc(OC(C)=O)c(OC(C)=O)c1 (stereo not given) | 53 | 42
CCC(OC(C)=O)c1ccc(O)c(OC(C)=O)c1 (stereo not given) | 40 | 48
CC(=O)OC/C=C/c1ccc(OCc2ccccc2)c(OC(C)=O)c1 | 42 | 38
COc1cc(CC(COC(C)=O)OC(C)=O)ccc1O (stereo not given) | 60 | –
C=CCOc1ccc(CC(COC(C)=O)OC(C)=O)cc1OC (stereo not given) | 96 | –
CC(=O)OC/C=C/c1ccc(OCc2ccccc2)c(O)c1 | 13 | 3.5
C=CCc1ccc(O)c(O)c1 [HYDROXYCHAVICOL] | 83 | 55
